Source: PubChem BioAssay
EBNA-1 inh – EBNA-1 DNA-binding inhibitors, primary screen, biochemical, fluorescence polarization. inhibition, % at 14.8 µM. actives 0.34% (n = 300,000). AID 1950, 2009; in the data active = inhibition above about 28%
HNF4A DNA FP – change in binding of human HNF4A to DNA, primary screen, biochemical, fluorescence polarization, FITC-DNA; Hepatocyte nuclear factor 4-alpha (Homo sapiens), P41235; actives 0.3% (n = 360,000); AID 1224865, 2016; 1 h; activity change, % at 10 µM; in the data active = activity change above about 30%, passing the limit was not always enough
A1 inh – caspase 3/7 activation in MEF A1-2A-BIM cells, primary screen, A1 inhibitor project, cell-based, luminescence, HTS; Caspase-Glo 3/7 luminescence, 3 h; percent of clofoctol response, vehicle zero; caspase activation, % (concentration not given with the values); actives 0.066% (n = 330,000); AID 2462, 2010;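 active = over half of replicate activation scores above 10%, or exactly half above 10 with the replicate mean above 10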
CSN inh – inhibitors of CSN-mediated cullin deneddylation, primary screen, biochemical, fluorescence polarization, uHTS | Purified CSN, SCF-Nedd8-OG deneddylation | inhibition, % at 12.5 µM | actives 0.38% (n = 360,000) | AID 651999, 2013;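 active = pattern-corrected inhibition above about 35%, with an unprinted fluorescence ratio check between 0.5 and 1.5, limit read from the data, passing the limit was not always enough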;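 also: 0% = enzyme with substrate and 100% = substrate without enzyme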
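Assay system: purified human Csn5 enzyme expressed in HEK293T cells; measure: % inhibition; also added: SCFSkp2-Nedd8OG substrate at 10 nM final; technique: fluorescence polarization; times: reaction 90 min, room temperature; medium: Tris buffer pH 7.5, NaCl, DTT, Tween-20, trehalose, ovalbumin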
ZTA DNA inh – ZTA (EBV) inhibition in EBNA-1 counter-screen; P03206; ZTA-DNA binding, fluorescence polarization; inhibition, % at 11 µM; actives 0.15% (n = 320,000); AID 2234; in the data active = inhibition above about 33%
LANA-H2A inh – blockers of LANA interaction with H2A/H2B – biochemical, FP readout, HTS, primary screen. AID 2629, 2010. cell-free LANA-H2A/H2B peptide, fluorescence polarization. actives 0.6% (n = 320,000). Protein LANA1 (Human herpesvirus 8 type P (isolate GK18)), Q9QR71. inhibition, % (no concentration beside the values); in the data active = inhibition mostly above about 10%, no sharp cut-off; inactive = mostly below about 6.7%
Target sequence (Q9QR71 whole entry, looked up): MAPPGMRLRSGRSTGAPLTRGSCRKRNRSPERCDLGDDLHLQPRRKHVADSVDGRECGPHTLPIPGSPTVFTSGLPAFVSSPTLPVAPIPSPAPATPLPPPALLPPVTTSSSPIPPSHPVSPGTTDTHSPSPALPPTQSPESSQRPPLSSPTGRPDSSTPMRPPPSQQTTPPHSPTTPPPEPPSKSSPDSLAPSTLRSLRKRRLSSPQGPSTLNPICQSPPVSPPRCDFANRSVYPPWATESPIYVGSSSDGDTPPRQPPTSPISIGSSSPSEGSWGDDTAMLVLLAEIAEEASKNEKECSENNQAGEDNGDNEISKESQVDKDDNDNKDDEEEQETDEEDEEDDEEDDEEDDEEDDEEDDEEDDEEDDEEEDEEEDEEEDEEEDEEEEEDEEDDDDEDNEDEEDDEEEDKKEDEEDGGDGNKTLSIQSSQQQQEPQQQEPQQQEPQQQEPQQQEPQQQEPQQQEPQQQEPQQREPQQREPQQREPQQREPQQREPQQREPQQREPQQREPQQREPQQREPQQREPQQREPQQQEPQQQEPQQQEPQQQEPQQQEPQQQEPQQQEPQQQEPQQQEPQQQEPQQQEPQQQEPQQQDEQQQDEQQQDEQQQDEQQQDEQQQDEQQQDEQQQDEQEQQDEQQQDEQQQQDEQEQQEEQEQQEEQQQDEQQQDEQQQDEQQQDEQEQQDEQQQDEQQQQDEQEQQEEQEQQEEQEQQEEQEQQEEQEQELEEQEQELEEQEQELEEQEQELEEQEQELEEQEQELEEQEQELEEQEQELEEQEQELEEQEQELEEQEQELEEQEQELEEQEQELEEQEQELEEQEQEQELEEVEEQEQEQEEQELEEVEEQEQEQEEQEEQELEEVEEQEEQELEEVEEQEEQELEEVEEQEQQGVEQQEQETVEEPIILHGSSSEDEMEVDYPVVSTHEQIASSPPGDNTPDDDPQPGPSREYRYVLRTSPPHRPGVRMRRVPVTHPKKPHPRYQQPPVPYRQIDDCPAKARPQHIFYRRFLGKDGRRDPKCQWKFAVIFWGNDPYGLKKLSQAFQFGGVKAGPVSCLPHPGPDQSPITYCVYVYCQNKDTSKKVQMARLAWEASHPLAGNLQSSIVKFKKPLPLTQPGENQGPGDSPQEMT
HNF4A confirm – change in HNF4A binding to DNA, retest, confirmation, biochemical, fluorescence polarization, FITC-DNA | actives 99% (n = 210) | activity change, % at 12.5 µM | 1 h | AID 1224897, 2016 | shares compounds with HNF4A DNA FP; call rule not given here
Numbers without * were called inactive; i = inactive; ? = inconclusive; . = no result shown. Hits are enriched below; roughly 1.5% of the tested compounds scored in any of these assays.

SMILES | EBNA-1 inh | HNF4A DNA FP | A1 inh | CSN inh | ZTA DNA inh | LANA-H2A inh | HNF4A confirm
CCCN1C(=O)C(=O)c2cc(C)ccc21 | . | 0.7 | 3.3 | -1.8 | . | -1.8 | .
CCN1C(=O)CS/C1=C(\C#N)S(=O)(=O)c1ccccc1 | 2.5 | 40.0* | -0.6 | -1.0 | -1.6 | 5.2 | 42.9*
O=c1[nH]c(/C=C/c2ccc(Br)cc2)nc2ccccc12 | 5.0 | 2.6 | -11.7 | 0.5 | 4.0 | -1.7 | .
O=C(Nc1ccc(F)cc1)C(c1ccnc2ccccc12)N1CCN(C(=O)c2ccco2)CC1 (stereo not drawn) | . | 7.3 | . | 5.2 | . | . | .
CC(C)[C@H](NC(=O)OC(C)(C)C)c1cc(C(=O)N[C@@H](C)c2ccccc2)c(N)s1 | . | 40.6* | . | 11.7 | . | . | 37.0*
Cn1cccc1/C=C1\SC(=S)N(NC(=O)c2cccc(Cl)c2)C1=O | -7.3 | 61.2* | -0.1 | 35.7* | -1.3 | i | 97.1*
COc1ccc2nc(SC(C)C(=O)NCC(=O)Nc3ccc(F)c(F)c3F)[nH]c2c1 (stereo not drawn) | . | 0.0 | . | -1.2 | . | . | .
COc1ccc2c(/C=N/Nc3ccc(C(=O)O)cc3)c[nH]c2c1 | -3.8 | 52.3* | -6.5 | 5.6 | -9.6 | -6.1 | 35.1*
CC(=O)Nc1ccc(OCCOc2ccc(/C=C3\C(=N)N4N=C(C)SC4=NC3=O)cc2)cc1 | -9.8 | 4.5 | 0.2 | 6.8 | -5.5 | -0.5 | .
N=c1n(CC(=O)c2ccc([N+](=O)[O-])cc2)c2ccccc2n1Cc1ccccc1 | -3.9 | 67.6* | 0.1 | 30.7 | 12.1 | 2.3 | 106.9*
O=C(CCC(=O)N1CCN(c2ccccc2F)CC1)N1CCN(c2ccc(F)cc2)CC1 | 1.6 | -1.4 | 0.0 | -2.6 | 12.4 | 0.0 | .
Cc1ccc(C(=O)N2CCN(c3ncccn3)CC2)cc1S(=O)(=O)N1CCCCC1 | -5.5 | -1.7 | -0.2 | 0.8 | -2.7 | 0.1 | .
Cc1ccc(NC(=O)C(C)OC(=O)COc2cccc(C(F)(F)F)c2)cc1S(=O)(=O)N1CCOCC1 (stereo not drawn) | . | 1.8 | . | 4.4 | . | . | .
COc1ccc(C(=O)N/N=C/c2c[nH]c3ccccc23)cc1 | -8.5 | -1.0 | -0.5 | 0.5 | 9.0 | 1.7 | .
CN1CCc2c(sc(NC(=O)c3ccc(S(=O)(=O)N4CCCC4)cc3)c2C(N)=O)C1 | 13.5 | 35.5* | 0.2 | 13.9 | 5.2 | -1.7 | 32.1*
Cc1ccc(NC(=O)c2ccc(NCC3CCCO3)c([N+](=O)[O-])c2)cc1Cl (stereo not drawn) | -7.7 | 36.9* | 8.2* | 40.8* | 9.1 | -4.1 | 53.7*
CN(Cc1ccccc1)C(=O)COC(=O)c1cc(NS(=O)(=O)c2cccs2)ccc1O | 0.5 | -2.0 | 0.4 | 8.2 | -22.7 | 4.1 | .
CSc1nnc(C)c(/C=C/Nc2ccc(Cl)cc2)n1 | 5.4 | 59.1* | -0.3 | -0.9 | 10.5 | -2.1 | 54.7*
O=C1COc2ccc(C(=O)COC(=O)c3ccccc3F)cc2N1 | . | 0.2 | -6.4 | 3.6 | . | -2.8 | .
COc1cc(/C=N/NC(=O)c2cccnc2)ccc1OCC(=O)Nc1ccccc1Cl | -2.9 | 47.8* | 0.1 | 145.7* | -1.3 | 6.7 | 123.6*
C=CCN1C(=O)/C(=C/c2ccc(O)cc2)S/C1=N/c1nccs1 | -5.9 | 44.6* | -1.2 | 43.5* | -9.2 | 1.7 | 69.4*
CCN(C(=O)COC(=O)CCOc1ccc(C(C)(C)C)cc1)c1c(N)n(Cc2ccccc2)c(=O)[nH]c1=O | . | 3.1 | . | -1.1 | . | . | .
O=C(Nc1cc([N+](=O)[O-])ccc1Cl)C1CC1 | -1.8 | 2.1 | -0.6 | -10.4 | 8.4 | -3.7 | .
O=C1CSC(=S)N1Nc1ccccc1 | . | 2.8 | . | -8.1 | . | . | .
CC(C)(C)c1ccc(C(=O)Nc2ccc(O)c3c(=O)cc(-c4cccc(Cl)c4)oc23)cc1 | 3.1 | 1.0 | ? | 5.5 | -1.3 | 3.0 | .
SMILES | EBNA-1 inh | HNF4A DNA FP | A1 inh | CSN inh | ZTA DNA inh | LANA-H2A inh | HNF4A confirm
O=C(N/N=C/c1cccnc1)c1ccc(NC(=O)c2cccc(Cl)c2)cc1 | 4.3 | 107.7* | 0.2 | 108.4* | 7.7 | -4.9 | 151.9*
Cc1cc(C)c(NC(=O)CSCc2nc3sc(C)c(C)c3c(=O)[nH]2)c(Cl)c1 | . | 43.5* | 1.2 | 17.6 | 0.2 | 54.7* | 73.5*
COc1cc(/C=C(\C#N)c2nc3ccccc3[nH]2)ccc1OC(=O)c1ccco1 | 8.2 | 38.5* | -9.2 | 4.5 | -6.8 | -2.8 | 52.1*
COc1cccc(/C=C2\SC(=S)N(CCCC(=O)Nc3cc(C)on3)C2=O)c1 | 7.3 | 47.2* | 0.6 | 35.7* | 3.7 | 3.5 | 66.9*
CC(=O)Nc1ccc(S(=O)(=O)NCc2nc(-c3cccc(C)c3)no2)cc1 | -1.1 | 62.4* | 0.7 | 15.9 | 5.1 | -2.0 | 63.9*
CCOC(=O)c1c(NC(=O)CSc2n[nH]c(-c3ccco3)n2)sc(C)c1C | -6.8 | 1.4 | 0.8 | 1.5 | 4.5 | -0.7 | .
O=C(Cc1ccccc1[N+](=O)[O-])NCC(=O)c1ccc2c(c1)OCO2 | . | 10.9 | . | -4.0 | . | . | .
Cc1ccc(NC(=O)c2ccc(NCc3ccco3)c([N+](=O)[O-])c2)cc1Cl | 8.7 | 47.3* | 31.0* | 89.7 | 3.7 | 5.0 | 93.2*
CC1=Nc2ccccc2/C1=C/c1nc(-c2ccc(C)s2)oc1O | -12.7 | 54.8* | -0.5 | 31.8 | -24.0 | -4.0 | 73.6*
CCCN(CCC)CC(=O)Nc1cccc2c1OCO2 | -1.1 | 1.1 | -0.9 | 3.3 | 9.8 | -2.7 | .
COc1cc(C(=O)N2CCC(NC(=O)C(Cc3ccc(C)cc3)NC(C)=O)CC2)cc(OC)c1OC (stereo not drawn) | -3.0 | -4.3 | -0.1 | 2.7 | -12.2 | 1.6 | .
N=c1n(CC(=O)c2ccc([N+](=O)[O-])cc2)c2ccccc2n1Cc1ccc(Cl)cc1 | -5.9 | 39.7* | -1.3 | 12.4 | -17.2 | -6.1 | 118.8*
COc1ccc(C=NNc2ccc([N+](=O)[O-])cn2)cc1 | . | 72.5* | . | 6.4 | . | . | 79.4*
CN(C)c1ncnc2c1ncn2[C@H]1CN(Cc2cccnc2)C[C@@H](CO)O1 | . | -2.8 | . | 0.7 | . | . | .
CCOC(=O)C1=C(COc2ccccc2)NC(=O)NC1c1ccc(Cl)cc1 (stereo not drawn) | 8.9 | 7.3 | -0.4 | 14.4 | 15.8 | 1.6 | .
O=[N+]([O-])c1ccc(C=NNc2ccccc2)cc1 | . | 46.5* | . | 21.3 | . | . | 46.8*
COc1ccc(N/C=C/c2nc(SC)nnc2C)cc1 | 4.5 | 44.6* | -0.7 | 27.7 | 11.5 | -7.1 | 61.7*
CCOC(=O)C1C(=O)OC2(CCCCC2)C1C(=O)OCC (stereo not drawn) | 1.5 | -0.8 | -0.4 | 2.0 | 5.9 | -2.0 | .
N#Cc1ccc(-c2cccnc2)nc1SCC(=O)c1ccccc1 | -10.0 | 46.2* | -1.4 | 30.1 | 8.4 | -3.9 | 48.9*
